In brackets after ≈: the same amount, converted by molar mass.
Legend:
Bacillus subtilis = experiment: Antimicrobial activity against Bacillus subtilis ATCC 11774 after 18 to 24 hrs by microbroth dilution method; assay type: functional
Procedure, shortened: (§1)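 Bacteria were cultured in Mueller Hinton broth in 96-well microtiter plates, and the suspensions were added to MHB containing varying concentrations of test compound. Plates were incubated at 37 °C for 18–24 h, then read visually with a reading mirror and spectrophotometrically at 450 nm. MIC was taken as the lowest concentration giving complete suppression of visible growth.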

Streptococcus salivarius = experiment: Antimicrobial activity against Streptococcus salivarius ATCC 13419 after 18 to 24 hrs by microbroth dilution method; assay type: functional; procedure, shortened: as §1
Streptococcus mitis = experiment: Antimicrobial activity against Streptococcus mitis ATCC 6249 after 18 to 24 hrs by microbroth dilution method; assay type: functional; procedure, shortened: as §1
Shigella boydii = experiment: Antimicrobial activity against Shigella boydii ATCC 9207 after 18 to 24 hrs by microbroth dilution method; assay type: functional; procedure, shortened: as §1
Vibrio parahaemolyticus = experiment: Antimicrobial activity against Vibrio parahaemolyticus ATCC 17802 after 18 to 24 hrs by microbroth dilution method; assay type: functional; procedure, shortened: as §1
Proteus vulgaris = experiment: Antimicrobial activity against Proteus vulgaris ATCC 49132 after 18 to 24 hrs by microbroth dilution method; assay type: functional; procedure, shortened: as §1
Proteus mirabilis = experiment: Antimicrobial activity against Proteus mirabilis ATCC 7002 after 18 to 24 hrs by microbroth dilution method; assay type: functional; procedure, shortened: as §1
Klebsiella pneumoniae = experiment: Antimicrobial activity against Klebsiella pneumoniae ATCC 10031 after 18 to 24 hrs by microbroth dilution method; assay type: functional; procedure, shortened: as §1
Aeromonas hydrophila = experiment: Antimicrobial activity against Aeromonas hydrophila ATCC 7966 after 18 to 24 hrs by microbroth dilution method; assay type: functional; procedure, shortened: as §1
Salmonella paratyphi = experiment: Antimicrobial activity against Salmonella paratyphi A ATCC 9150 after 18 to 24 hrs by microbroth dilution method; assay type: functional, Salmonella enterica subsp. enterica serovar Paratyphi A; details: Salmonella enterica
Procedure, shortened: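 Broth microdilution in 96-well plates; bacteria grown in Mueller Hinton broth with varying concentrations of test compound, incubated at 37 °C for 18–24 h. Plates read visually with a reading mirror and spectrophotometrically at 450 nm. MIC taken as lowest concentration giving complete suppression of visible growth.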

Staphylococcus aureus = experiment: Antimicrobial activity against Staphylococcus aureus ATCC 11632 after 18 to 24 hrs by microbroth dilution method; assay type: functional; procedure, shortened: as §1
Candida albicans = experiment: Antimicrobial activity against Candida albicans ATCC 90028 after 18 to 24 hrs by microbroth dilution method; assay type: functional
Procedure, shortened: as §1, with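 “Fungal isolates” for “Bacteria”, “cultivated” for “cultured”, “Sabouraud's” for “Mueller Hinton”, “SDB” for “MHB”, “completely suppressing” for “giving complete suppression of”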

Cryptococcus neoformans = experiment: Antimicrobial activity against Cryptococcus neoformans ATCC 14116 after 18 to 24 hrs by microbroth dilution method; assay type: functional
Procedure, shortened: as §1, with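 “Fungal isolates” for “Bacteria”, “cultivated” for “cultured”, “Sabouraud's” for “Mueller Hinton”, “SDB” for “MHB”, “completely suppressing” for “giving complete suppression of”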

Vibrio alginolyticus = experiment: Antimicrobial activity against Vibrio alginolyticus ATCC 17749 after 18 to 24 hrs by microbroth dilution method; assay type: functional; procedure, shortened: as §1
Streptococcus sanguinis = experiment: Antimicrobial activity against Streptococcus sanguinis ATCC 10556 after 18 to 24 hrs by microbroth dilution method; assay type: functional; procedure, shortened: as §1
Pseudomonas aeruginosa = experiment: Antimicrobial activity against Pseudomonas aeruginosa ATCC 10145 after 18 to 24 hrs by microbroth dilution method; assay type: functional; procedure, shortened: as §1

Row | SMILES | MIC (Bacillus subtilis) | MIC (Streptococcus salivarius) | MIC (Streptococcus mitis) | MIC (Shigella boydii) | MIC (Vibrio parahaemolyticus) | MIC (Proteus vulgaris) | MIC (Proteus mirabilis) | MIC (Klebsiella pneumoniae) | MIC (Aeromonas hydrophila) | MIC (Salmonella paratyphi) | MIC (Staphylococcus aureus) | MIC (Candida albicans) | MIC (Cryptococcus neoformans) | MIC (Vibrio alginolyticus) | MIC (Streptococcus sanguinis) | MIC (Pseudomonas aeruginosa)
1 | CCn1cc(C(=O)O)c(=O)c2cc(F)c(N3CCN(c4ccc(F)cc4)CC3)c(F)c21 | 2.5 µg/mL (≈ 5.79 µM) | 1.5 µg/mL (≈ 3.48 µM) | 1.5 µg/mL (≈ 3.48 µM) | 2 µg/mL (≈ 4.64 µM) | 1.5 µg/mL (≈ 3.48 µM) | 2.5 µg/mL (≈ 5.79 µM) | 1.25 µg/mL (≈ 2.9 µM) | 1.5 µg/mL (≈ 3.48 µM) |  |  |  |  |  |  |  | 
2 | CCn1cc(C(=O)O)c(=O)c2cc(F)c(N3CCN(c4ccccc4F)CC3)c(F)c21 | 1.25 µg/mL (≈ 2.9 µM) | 1 µg/mL (≈ 2.32 µM) | 1.5 µg/mL (≈ 3.48 µM) | 2 µg/mL (≈ 4.64 µM) | 1.5 µg/mL (≈ 3.48 µM) | 2.5 µg/mL (≈ 5.79 µM) | 5 µg/mL (≈ 11.6 µM) | 1.5 µg/mL (≈ 3.48 µM) | 1.5 µg/mL (≈ 3.48 µM) |  |  |  |  |  |  | 
3 | CCn1cc(C(=O)O)c(=O)c2cc(F)c(N3CCN(c4ccccc4C#N)CC3)c(F)c21 | 1.5 µg/mL (≈ 3.42 µM) | 2.5 µg/mL (≈ 5.7 µM) | 1.5 µg/mL (≈ 3.42 µM) | 2 µg/mL (≈ 4.56 µM) | 1.5 µg/mL (≈ 3.42 µM) | 1 µg/mL (≈ 2.28 µM) | 2.5 µg/mL (≈ 5.7 µM) | 1 µg/mL (≈ 2.28 µM) |  | 1.5 µg/mL (≈ 3.42 µM) |  |  |  |  |  | 
4 | CCn1cc(C(=O)O)c(=O)c2cc(F)c(N3CCN(Cc4ccccc4)CC3)c(F)c21 |  | 2.5 µg/mL (≈ 5.85 µM) | 1.5 µg/mL (≈ 3.51 µM) | 1.5 µg/mL (≈ 3.51 µM) | 1.5 µg/mL (≈ 3.51 µM) |  | 1.5 µg/mL (≈ 3.51 µM) | 1 µg/mL (≈ 2.34 µM) | 1.5 µg/mL (≈ 3.51 µM) | 1 µg/mL (≈ 2.34 µM) |  |  |  |  |  | 
5 | CCn1cc(C(=O)O)c(=O)c2cc(F)c(N3CCN(c4ccccc4)CC3)c(F)c21 | 5 µg/mL (≈ 12.1 µM) | 1 µg/mL (≈ 2.42 µM) | 1.5 µg/mL (≈ 3.63 µM) |  |  | 1.5 µg/mL (≈ 3.63 µM) | 1.5 µg/mL (≈ 3.63 µM) | 2 µg/mL (≈ 4.84 µM) |  |  | 1 µg/mL (≈ 2.42 µM) | 413 µg/mL (≈ 1000 µM) |  |  |  | 
6 | CCn1cc(C(=O)O)c(=O)c2cc(F)c(N3CCN(c4cccc(Cl)c4Cl)CC3)c(F)c21 | 5 µg/mL (≈ 10.4 µM) | 2.5 µg/mL (≈ 5.18 µM) | 5 µg/mL (≈ 10.4 µM) | 1 µg/mL (≈ 2.07 µM) | 1.25 µg/mL (≈ 2.59 µM) | 2.5 µg/mL (≈ 5.18 µM) | 5 µg/mL (≈ 10.4 µM) | 1.25 µg/mL (≈ 2.59 µM) | 0.5 µg/mL (≈ 1.04 µM) | 5 µg/mL (≈ 10.4 µM) | 1 µg/mL (≈ 2.07 µM) | 108 µg/mL (≈ 224 µM) | 2.17 µg/mL (≈ 4.5 µM) | 1 µg/mL (≈ 2.07 µM) |  | 
7 | CCn1cc(C(=O)O)c(=O)c2cc(F)c(N3CCC(NC)CC3)c(F)c21 | 1.25 µg/mL (≈ 3.42 µM) | 2.5 µg/mL (≈ 6.84 µM) | 2.5 µg/mL (≈ 6.84 µM) | 1 µg/mL (≈ 2.74 µM) | 0.5 µg/mL (≈ 1.37 µM) | 1.25 µg/mL (≈ 3.42 µM) | 1.25 µg/mL (≈ 3.42 µM) | 5 µg/mL (≈ 13.7 µM) | 2 µg/mL (≈ 5.47 µM) | 5 µg/mL (≈ 13.7 µM) | 2.5 µg/mL (≈ 6.84 µM) |  | 1.82 µg/mL (≈ 4.98 µM) | 2.5 µg/mL (≈ 6.84 µM) | 2 µg/mL (≈ 5.47 µM) | 1 µg/mL (≈ 2.74 µM)
8 | CCn1cc(C(=O)O)c(=O)c2cc(F)c(N3CCC(C)CC3)c(F)c21 | 5 µg/mL (≈ 14.3 µM) | 2.5 µg/mL (≈ 7.14 µM) | 1 µg/mL (≈ 2.85 µM) |  | 1.5 µg/mL (≈ 4.28 µM) | 1 µg/mL (≈ 2.85 µM) | 2.5 µg/mL (≈ 7.14 µM) | 1.5 µg/mL (≈ 4.28 µM) |  |  |  |  |  |  |  | 
9 | CCn1cc(C(=O)O)c(=O)c2cc(F)c(N3CCC(N4CCCCC4)CC3)c(F)c21 |  | 2.5 µg/mL (≈ 5.96 µM) | 2.5 µg/mL (≈ 5.96 µM) | 1 µg/mL (≈ 2.38 µM) | 2.5 µg/mL (≈ 5.96 µM) | 1.25 µg/mL (≈ 2.98 µM) | 1.25 µg/mL (≈ 2.98 µM) | 2.5 µg/mL (≈ 5.96 µM) | 0.5 µg/mL (≈ 1.19 µM) | 1 µg/mL (≈ 2.38 µM) | 2.5 µg/mL (≈ 5.96 µM) |  |  |  |  | 
10 | CCn1cc(C(=O)O)c(=O)c2cc(F)c(N3CCC(CO)CC3)c(F)c21 | 1 µg/mL (≈ 2.73 µM) | 1.25 µg/mL (≈ 3.41 µM) | 2.5 µg/mL (≈ 6.82 µM) | 0.5 µg/mL (≈ 1.36 µM) | 1.25 µg/mL (≈ 3.41 µM) | 1.25 µg/mL (≈ 3.41 µM) | 1.25 µg/mL (≈ 3.41 µM) | 2.5 µg/mL (≈ 6.82 µM) | 1 µg/mL (≈ 2.73 µM) | 5 µg/mL (≈ 13.6 µM) | 1.25 µg/mL (≈ 3.41 µM) | 183 µg/mL (≈ 500 µM) | 4.19 µg/mL (≈ 11.4 µM) | 1 µg/mL (≈ 2.73 µM) | 2 µg/mL (≈ 5.46 µM) | 1.5 µg/mL (≈ 4.09 µM)
11 | CCn1cc(C(=O)O)c(=O)c2cc(F)c(N3CCC(Br)CC3)c(F)c21 | 2.5 µg/mL (≈ 6.02 µM) | 2.5 µg/mL (≈ 6.02 µM) | 1 µg/mL (≈ 2.41 µM) | 1 µg/mL (≈ 2.41 µM) | 5 µg/mL (≈ 12 µM) | 2.5 µg/mL (≈ 6.02 µM) | 5 µg/mL (≈ 12 µM) | 5 µg/mL (≈ 12 µM) | 1.5 µg/mL (≈ 3.61 µM) |  | 5 µg/mL (≈ 12 µM) | 415 µg/mL (≈ 999 µM) | 1.03 µg/mL (≈ 2.48 µM) |  |  | 
12 | O=C(O)c1cn(C2CC2)c2cc(N3CCNCC3)c(F)cc2c1=O [CIPROFLOXACIN] | 1.5 µg/mL (≈ 4.53 µM) | 1.5 µg/mL (≈ 4.53 µM) | 2.5 µg/mL (≈ 7.54 µM) | 2.5 µg/mL (≈ 7.54 µM) | 8 µg/mL (≈ 24.1 µM) | 3 µg/mL (≈ 9.05 µM) | 6 µg/mL (≈ 18.1 µM) | 1.5 µg/mL (≈ 4.53 µM) | 3 µg/mL (≈ 9.05 µM) | 4 µg/mL (≈ 12.1 µM) | 1 µg/mL (≈ 3.02 µM) |  |  | 2 µg/mL (≈ 6.04 µM) | 4 µg/mL (≈ 12.1 µM) | 
13 | CCn1cc(C(=O)O)c(=O)c2cc(F)c(N3CCNCC3)cc21 [NORFLOXACIN] |  |  |  |  |  |  |  |  |  |  |  | 312 µg/mL (≈ 979 µM) | 4.88 µg/mL (≈ 15.3 µM) |  |  | 
